This is an account of results in ChEMBL document CHEMBL1123227, “Tricyclic epines. Novel (E)- and (Z)-11H-dibenz[b,e]azepines as potential central nervous system agents. Variation of the basic side chain” (1986).

Holding throughout (type): functional
Assay [1] is filed under the species Rattus norvegicus. The experiment in a line: Compound was tested or the anti-tryptamine activity in rats relative with respect to clozapine. The essentials: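 Rats dosed ip 30 min before tryptamine hydrochloride 16 mg/kg iv. Effect means front paw clonic movements absent over 5 min observation after tryptamine. ED50 is the dose preventing the symptom in half the animals (Probit analysis); relative activity referenced to clozapine.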

The species entered for the next assay is Oryctolagus cuniculus. The experiment in a line: Compound was tested for the muscle-relaxing activity in rabbits. An outline of the steps: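 Muscle electrical activity during contraction was recorded and pulses were counted. A 5 s extension was repeated every 1 min. Once pulse counts were constant (control value), the substance was given iv, and post-dose pulses were related to that value. Four to six animals were used per dose. ED50 was the dose halving muscle activity from the initial value.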

For assay [2], the species on record is Mus musculus. The experiment in a line: Anticholinergic activity in mice. The essentials: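 Groups of 10 female NMRI mice received a lethal dose of physostigmine (0.825 mg/kg sc). Test substances were given orally 30 min before the physostigmine.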
Assay [3] is filed under the species Rattus norvegicus. Put plainly: Compound was tested or the anti-tryptamine activity in rats. The essentials: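 Rats were challenged with tryptamine hydrochloride (16 mg/kg iv), with test substances given ip 30 min beforehand. Activity was scored as absence of clonic front paw movements over a 5 min observation after tryptamine. ED50 was the dose preventing the symptom in half the animals, determined by Probit analysis.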

The species entered for assay [4] is Mus musculus. The experiment in a line: Sedative activity relative with respect to clozapine.
The species named for assay [5] is Rattus norvegicus. Put plainly: Compound was tested for the apomorphine antagonistic activity in rats expressed as relative activity. An outline of the steps: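 Female Sprague–Dawley rats, groups of four to six. Oral dosing 90 min before apomorphine 1.5 mg/kg sc. Jaw movements recorded via implanted electrodes (mandibulogram).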
For assay [6], the species on record is Mus musculus. The experiment in a line: Anticholinergic activity relative with respect to clozapine.
The species entered for assay [7] is Mus musculus. The experiment in a line: Sedative activity in mice.

`Cc1ccc2c(c1)N=C(N1CCN(C)CC1)c1ccccc1/C2=C\C#N`: the Relative activity in the assay filed under Rattus norvegicus [1] stood at 0.5. The 50% effective dose (ED50) (commonly the dose that gives a 50% effect, or the effect in half of the subjects) in the assay filed under Oryctolagus cuniculus is 0.014 mg/kg; in the assay listed under Mus musculus [2] it was roughly 100 mg/kg; in the assay filed under Rattus norvegicus [3], 10 mg/kg.

As for `CN1CCN(C2=Nc3cc(Cl)ccc3Nc3ccccc32)CC1` [CLOZAPINE], the Relative activity in the assay filed under Mus musculus [4], in the assay listed under Rattus norvegicus [1], in the assay filed under Rattus norvegicus [5] and in the assay listed under Mus musculus [6] was 1 in each case. The ED50 in the assay listed under Oryctolagus cuniculus came out at 0.028 mg/kg; in the assay filed under Rattus norvegicus [3], 5 mg/kg.

Turning to `CN1CCN(C2=Nc3ccccc3/C(=C\C#N)c3ccccc32)CC1`, the Relative activity is given as less than 0.2 in the assay filed under Mus musculus [4], 0.16 in the assay filed under Rattus norvegicus [1] and 3 in the assay filed under Mus musculus [6]. Moreover, the median effective dose (ED50) in the assay listed under Oryctolagus cuniculus was roughly 1 mg/kg; in the assay filed under Rattus norvegicus [3], 32 mg/kg.

As for `CN1CCN(C2=Nc3ccccc3/C(=C/C#N)c3ccccc32)CC1`, the Relative activity worked out at 0.06 in the assay listed under Rattus norvegicus [1] and 0.81 in the assay listed under Mus musculus [6]. Besides, the ED50 was 0.046 mg/kg in the assay listed under Oryctolagus cuniculus and 79 mg/kg in the assay listed under Rattus norvegicus [3].

Regarding `Cc1ccc2c(c1)N=C(N1CCN(C)CC1)c1ccccc1C2=CC#N`, the Relative activity amounted to 5.9 in the assay listed under Mus musculus [4], 0.83 in the assay listed under Rattus norvegicus [1] and 0.45 in the assay filed under Mus musculus [6]. Also, the results for the median effective dose (ED50) in the assay filed under Oryctolagus cuniculus, in the assay listed under Mus musculus [7] and in the assay listed under Rattus norvegicus [3] were 0.028 mg/kg, 0.8 mg/kg and 6 mg/kg, respectively.

Consider `Cc1ccc2c(c1)N=C(N1CCN(C)CC1)c1ccccc1/C2=C/C#N`, for which the Relative activity in the assay listed under Rattus norvegicus [1] worked out at 0.1. Besides, the ED50 amounted to 0.25 mg/kg in the assay filed under Oryctolagus cuniculus, 33.6 mg/kg in the assay listed under Mus musculus [7] and 51 mg/kg in the assay filed under Rattus norvegicus [3].
